Reference: ChEMBL document CHEMBL4152320, “Discovery and development of novel salicylate synthase (MbtI) furanic inhibitors as antitubercular agents” (Eur J Med Chem, 2018)
In brackets after ≈: the same amount, converted by molar mass.

Tests used:
[1] = tested on: Mycobacterium tuberculosis; test: Antimycobacterial activity against Mycobacterium bovis BCG in 7H9 medium; format: functional; conditions: variant bovis BCG
Procedure, shortened: (§1)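 M. bovis BCG MIC determined in liquid medium, comparing iron conditions: cells grown in 7H9/OADC (high iron) versus low-iron chelated Sauton's medium.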

[2] = tested on: Mycobacterium tuberculosis; test: Ratio of MIC for Mycobacterium bovis BCG in 7H9 medium to MIC for Mycobacterium bovis BCG in low iron containing medium; format: functional, variant bovis BCG
[3] = tested on: Mycobacterium tuberculosis; test: Antimycobacterial activity against Mycobacterium bovis BCG in low iron containing medium; format: functional; conditions: variant bovis BCG; procedure, shortened: as §1

O=C(O)c1ccc(-c2ccc([N+](=O)[O-])cc2)o1
MIC [1]: 240 µM (≈ 56 µg/mL)
Ratio [2]: 3
MIC [3]: 80 µM (≈ 18.7 µg/mL)
